CXCR6 block – blocks human CXCR6 beta-arrestin recruitment; CHO-K1 PathHunter CXCR6 beta-arrestin, luminescence; actives 0.36% (n = 360,000); O00574; inhibition, % at 20 µM; in the data active = inhibition above about 34%, passing the limit was not always enough;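 note: antagonist mode with CXCL16 agonist at 10 nM final; 0% = 10 nM CXCL16 with DMSO and 100% = unstimulated wells without agonist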
APJ antag – blocks the human apelin receptor APJ; P35414; actives 0.32% (n = 330,000); AID 2521; CHO-K1 APJ beta-arrestin complementation, luminescence; inhibition, % at 20 µM;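 active = inhibition above about 40% at 20 µM, limit read from the data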;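 note: cells challenged with 10 nM apelin-13 agonist together with compound; plate controls were apelin-13 plus DMSO wells for no effect and DMSO wells lacking apelin-13 for full effect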
Target sequence (P35414 whole entry, looked up): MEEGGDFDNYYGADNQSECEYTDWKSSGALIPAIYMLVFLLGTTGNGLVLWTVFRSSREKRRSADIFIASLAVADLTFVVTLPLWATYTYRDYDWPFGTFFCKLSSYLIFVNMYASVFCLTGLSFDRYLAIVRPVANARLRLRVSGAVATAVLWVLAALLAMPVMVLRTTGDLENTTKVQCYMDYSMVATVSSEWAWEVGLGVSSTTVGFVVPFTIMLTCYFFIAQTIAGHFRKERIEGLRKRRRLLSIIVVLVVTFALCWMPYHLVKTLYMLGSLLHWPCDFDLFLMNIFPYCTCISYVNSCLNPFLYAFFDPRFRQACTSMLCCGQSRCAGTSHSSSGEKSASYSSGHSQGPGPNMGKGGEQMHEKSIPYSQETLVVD
APJ agonist – agonists of human APJ apelin receptor | actives 0.11% (n = 330,000) | activation, % at 20 µM | CHO-K1 APJ PathHunter beta-arrestin, luminescence; 0% DMSO wells, 100% apelin;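 active = activation more than six SD over the plate average, tested at 20 µM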;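 note: 0% = DMSO alone and 100% = apelin-13 at 10 nM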
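Incubation: overnight seeding, 90 min compound at 25 °C, 1 h detection; test system: PathHunter CHO-K1 APJ (AGTRL-1) beta-arrestin reporter cells; amount: 1000 cells/well; doses: one dose, 20 µM compound, 1% DMSO; measured by: beta-gal luminescence; measure: agonist-driven arrestin binding to APJ; benchmarks: negative DMSO alone, positive Apelin-13 at 10 nM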
PKA-R1A activ – PKA-R1A complex activation; P00514+P68181; PKA-R1A dissociation, Cy5-IP20 fluorescence polarization; scaled: DMSO 0%, 113 µM cGMP 100%; activation, % at 11.4 µM; actives 0.083% (n = 340,000);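 active = percent activation above the mean of all tested compounds plus 3 SD, cut at about 19% in these data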;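 note: higher means more PKAc released from R1A so a rise in polarization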
CCR6 antag – antagonists of human CCR6 receptor; P51684; CHO-K1 CCR6 PathHunter beta-arrestin, luminescence, CCL20-stimulated; inhibition, % at 20 µM; actives 0.49% (n = 340,000); AID 493098;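 active = compounds whose inhibition of the agonist-driven luminescence signal at 20 µM reaches about 50%, limit read from the data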;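 note: cells stimulated with CCL20 at 14 nM final; plate controls were DMSO with CCL20 for no effect and DMSO without agonist for full effect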
PKA-R2B activ – activators of human PKA-R2B complex; P22694+P31323; PKA-R2B holoenzyme dissociation, Cy5-IP20 fluorescence polarization; R2B truncated from residue 108, S112A mutant; 0% DMSO only, 100% 113 µM cGMP; activation, % at 11.4 µM; actives 0.079% (n = 340,000); AID 504700;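 active = activation above a cutoff set at the mean over all compounds plus 3 SD, cut at about 18% in these data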;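 note: higher means more holoenzyme dissociation and a rise in polarization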
APJ ag conf – APJ receptor agonism confirmation; shares compounds with APJ agonist; CHO-K1 APJ PathHunter beta-arrestin, luminescence; activation, % at 20 µM; actives 10% (n = 310); AID 2764;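 active = activation above 40%, taking the highest of four retests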;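 note: plate controls were DMSO wells for no effect and apelin-13 at 10 nM for full effect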
* marks the source's active call; other numbers are inactive results; x = no result shown. Only some compounds are listed: those with a hit (about 0.88% of all), similar ones and a draw of the others.

SMILES | CXCR6 block | APJ antag | APJ agonist | PKA-R1A activ | CCR6 antag | PKA-R2B activ | APJ ag conf
CCSc1nc(O)c(CC)c(=O)n1C(C)CC (stereo not given) | -3.0 | -19.0 | 39.2* | -4.0 | -25.1 | -10.6 | 60.6*
O=C(c1cnn2c(C(F)(F)F)cc(-c3cccs3)nc12)N1CCN(Cc2ccccc2)CC1 | -3.3 | -4.4 | 29.6* | -6.0 | 3.6 | 4.0 | 8.4
O=C(NCCc1cn2ccccc2n1)c1cc(COc2ccc3ncccc3c2)on1 | -2.9 | -13.4 | 30.8* | 12.3 | -21.1 | 7.2 | 4.5
CCOc1ccc(Nc2nc(NCC3CCCO3)c3ccccc3n2)cc1 (stereo not given) | 7.5 | -24.8 | 13.4* | -0.6 | -2.8 | -2.2 | 28.6
N/C(=N\OC(=O)c1ccc(Cl)c([N+](=O)[O-])c1)c1ccccn1 | -21.1 | -43.1 | 17.4* | 7.9 | -17.8 | -1.8 | 6.6
COc1cc(OC)cc(-c2n[nH]c(=S)n2-c2cc(OC)ccc2OC)c1 | 2.6 | -3.4 | 36.4* | -4.8 | 20.1 | -0.8 | 40.2*
N#Cc1ccc(NC(=O)Nc2ccc(Oc3ccc(NC(=O)Nc4ccc(C#N)cc4)cc3)cc2)cc1 | -16.5 | -59.4 | 18.8* | -8.9 | -13.7 | 0.1 | 35.5
CC1=C(C)/C(=N\OS(=O)(=O)c2ccccc2)C=CC1=O | 50.6* | 38.1 | 41.2* | -11.1 | 87.0* | -13.6 | 32.9
CC(C)C(=O)NNC(=O)c1ccccn1 | -16.2 | -11.4 | -1.4 | 2.2 | -14.9 | -0.5 | x
CC(C)(C)OC(=O)[C@H]1[C@H](c2ccc([N+](=O)[O-])cc2)C2(C(=O)c3ccccc3C2=O)C2c3ccccc3C=NN21 (stereo not given in full) | 2.1 | -1.6 | 43.0* | 5.2 | 17.1 | 0.7 | 44.5*
COc1cccc(N2CC(C(=O)Nc3nnc(SCC(=O)Nc4ccc(NC(C)=O)cc4)s3)CC2=O)c1 (stereo not given) | -7.2 | 8.5 | 4.3 | 2.4 | -4.9 | -4.4 | x
Cn1c(N2CCOCC2)c(/C=N/OC(=O)c2ccc(F)cc2)c2ccccc21 | -6.1 | -47.5 | 16.7* | -0.8 | 0.9 | -0.8 | 38.6
Cc1ccc(NC(=O)C2CC(=O)n3c(nc4ccccc43)N2)cc1Cl (stereo not given) | -2.3 | 12.3 | -3.3 | 3.2 | -20.6 | 3.5 | x
Cc1onc(-c2ccccc2Cl)c1C(=O)O/N=C(\N)c1ccccc1 | -33.5 | -112.4 | 30.6* | -21.1 | -28.5 | -1.5 | 21.4
COc1cc(/C=C2\NC(=S)N(C)C2=O)ccc1O | 2.1 | -36.0 | -4.5 | 11.1 | -2.7 | -10.8 | x
COc1cc(NC(=O)CCc2nnc3ccc(N4CCCCC4)nn23)cc(OC)c1OC | -16.9 | 1.1 | -3.4 | 2.8 | 8.9 | -7.0 | x
O=S(=O)(c1ccc2nc(N3CCN(c4ccc(F)cc4)CC3)ccc2c1)N1CCCCC1 | 5.2 | 13.2 | -7.0 | 2.1 | 13.2 | 2.0 | x
CCOC(=O)[C@]12CCC=C1N(Cc1ccc(Cl)cc1Cl)C(=O)[C@H](CC(=O)NCc1ccc(OC)c(OC)c1)C2 | 6.2 | x | x | x | x | x | x
COc1cc(NC(=O)c2ccccc2)ccc1NC(=O)c1cc2ccccc2o1 | -0.7 | 3.4 | 17.0* | -1.7 | -5.5 | 7.8 | 1.2
O=C(NC(=S)Nc1cccc(O)c1)c1cncc(Br)c1 | 24.2 | 31.6 | -4.3 | 6.1 | 37.8 | -15.5 | x
O=C1CC(Sc2nnc(-c3ccccc3)o2)C(=O)N1c1ccccc1 (stereo not given) | -6.0 | 1.4 | 5.4 | -6.8 | 12.9 | -6.7 | x
N/C(=N\OC(=O)c1cccc(Br)c1)c1ccccn1 | -22.0 | -157.8 | 33.8* | -5.4 | -36.7 | 1.2 | 10.9
COc1ccc(C(C[N+](=O)[O-])c2c(-c3ccccc3)cc3ccccn23)cc1OC (stereo not given) | -5.6 | -19.7 | 6.6 | 6.4 | 12.6 | -0.2 | x
CC1CCN(S(=O)(=O)c2ccc3nc(N4CCN(c5ccccc5)CC4)ccc3c2)CC1 | x | -2.3 | 53.4* | x | -11.6 | x | 11.0

Bioassay records (PubChem BioAssay)
